Measurements from ChEMBL document CHEMBL4028805, “Phenylthiazole Antibacterial Agents Targeting Cell Wall Synthesis Exhibit Potent Activity in Vitro and in Vivo against Vancomycin-Resistant Enterococci” (J Med Chem, 2017).
Values after ≈ are worked out from the molar mass of the structure shown. Active and inactive are the calls of the source.

Tests used:
Escherichia coli [1] = test: Antibacterial activity against Escherichia coli 1411 after 18 to 22 hrs in absence of colistin by broth microdilution method; format: functional
Outline: (§1)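 Broth microdilution per CLSI guidelines. Gram-negatives grown in TSB. Each strain tested alone and again with colistin at ¼ × MIC to permeabilize the outer membrane. Plates incubated at 37 °C for 18–22 h. MIC read as the lowest concentration showing no visible growth.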

Escherichia coli [2] = test: Antibacterial activity against Escherichia coli 1411 harboring delta-acrAB after 18 to 22 hrs in absence of colistin by broth microdilution method; format: functional
Enterococcus faecium [3] = test: Antibacterial activity against vancomycin-resistant Enterococcus faecium ATCC 700221 after 18 to 22 hrs in absence of colistin by broth microdilution method; format: functional
Enterococcus faecium [4] = test: Antibacterial activity against Enterococcus faecium clinical isolates after 18 to 22 hrs by broth microdilution method; format: functional
Outline: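 Enterococcus faecium grown in BHI. MIC by CLSI broth microdilution, 37 °C for 18–22 h. Lowest concentration with no visible growth taken as MIC, reported as MIC50 across the isolates.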

Enterococcus faecium [5] = test: Bactericidal activity against Vancomycin-resistant Enterococcus faecium clinical isolates after 18 to 22 hrs by broth microdilution method; format: functional
Outline: (§2)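 MBC follows the broth microdilution MIC. 5 μL aliquots spotted onto TSA (E. faecalis) or BHI agar (E. faecium), incubated 37 °C for 18–22 h. MBC is the concentration giving >99% reduction in bacterial count. MBC50 is the value for 50% of isolates.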

Enterococcus faecium [6] = test: Bactericidal activity against Enterococcus faecium after 18 to 22 hrs by broth microdilution method; format: functional
Outline: (§3)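 MBC determined after the broth microdilution MIC. 5 μL aliquots plated onto TSA (E. faecalis) or BHI agar (E. faecium) and incubated at 37 °C for 18–22 h. MBC is the concentration giving >99% reduction in cell count, reported as MBC50.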

Enterococcus faecalis [7] = test: Bactericidal activity against Enterococcus faecalis clinical isolates after 18 to 22 hrs by broth microdilution method; format: functional; outline: as §3
Enterococcus faecalis [8] = test: Bactericidal activity against vancomycin-resistant Enterococcus faecalis clinical isolates after 18 to 22 hrs by broth microdilution method; format: functional; outline: as §2
Enterococcus faecalis [9] = test: Bacteriostatic activity against vancomycin-resistant Enterococcus faecalis HM-201 assessed as reduction in CFU at 4 times MIC after 24 hrs; format: functional
Outline: (§4)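 Late-log cells diluted to ~5 × 10^6 CFU/mL and exposed in triplicate to 4 × MIC, in TSB (E. faecalis HM-201) or BHI (E. faecium ATCC 700221) at 37 °C. Sampled at 0, 2, 4, 6, 8, 10, 12 and 24 h, diluted serially in PBS and plated on TSA or BHI agar. CFU/mL counted after 18–22 h. DMSO served as negative control.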

Enterococcus faecium [10] = test: Bacteriostatic activity against vancomycin-resistant Enterococcus faecium ATCC 700221 assessed as reduction in CFU at 4 times MIC after 24 hrs; format: functional; outline: as §4
Enterococcus faecium [11] = test: Antibacterial activity against vancomycin-resistant Enterococcus faecium ATCC HM-968 assessed as ratio of MIC after and before 3 serial passages measured after 18 hrs by broth microdillution method; format: functional
Outline: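 Multi-step resistance selection: 0.5 McFarland suspension diluted 1:300 in BHI to a starting 1 × 10^5 CFU/mL. Broth microdilution MIC repeated for 14 passages over two weeks, each reseeded at ~5 × 10^5 CFU/mL from the sub-inhibitory well of the previous passage. Serial dilutions in triplicate, 37 °C for at least 18 h, MIC read visually. Resistance defined as a >4-fold MIC rise.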

Caenorhabditis elegans = test: Toxicity in Caenorhabditis elegans AU37 assessed as worm survival at 20 ug/ml after 24 hrs by microscopic analysis; conditions: caenorhabditis elegans, 24 h
Outline: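 Adult C. elegans AU37, 15–20 per well, exposed in triplicate to 10 or 20 μg/mL, with sterile water as negative control. Viability checked by microscopy. Result reported as percent viable worms after 24 h exposure.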

Enterococcus faecium [12] = test: Ratio of MBC50 to MIC50 for Enterococcus faecium clinical isolates; format: functional
Outline: (§5)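 MIC by CLSI broth microdilution in TSB (E. faecalis) or BHI (E. faecium), 37 °C for 18–22 h, taken as the lowest concentration without visible growth. For MBC, 5 μL aliquots were spotted onto TSA (E. faecalis) or BHI agar (E. faecium) and incubated 37 °C for 18–22 h; MBC is the concentration giving >99% drop in count. MIC50/MBC50 cover 50% of isolates.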

Enterococcus faecalis [13] = test: Ratio of MBC50 to MIC50 for Enterococcus faecalis clinical isolates; format: functional; outline: as §5
Enterococcus faecalis [14] = test: Antibacterial activity against vancomycin-resistant Enterococcus faecalis ATCC 51299 after 14 serial passages measured after 18 hrs by broth microdillution method; format: functional
Outline: (§6)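 Multi-step selection over 14 passages in two weeks. McFarland 0.5 inoculum diluted 1:300 in TSB (E. faecalis) or BHI (E. faecium) to 1 × 10^5 CFU/mL. Each passage reinoculated at ~5 × 10^5 CFU/mL from the sub-inhibitory well of the previous plate. Compounds serially diluted in triplicate, incubated ≥18 h at 37 °C, MIC read visually. Resistance defined as >4-fold MIC rise.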

Acinetobacter baumannii [15] = test: Antibacterial activity against Acinetobacter baumanii ATCC 19606 after 18 to 22 hrs in absence of colistin by broth microdilution method; format: functional; conditions: ATCC 19606 = CIP 70.34 = JCM 6841; outline: as §1
Escherichia coli [16] = test: Antibacterial activity against Escherichia coli O157:H7 ATCC 35150 after 18 to 22 hrs in absence of colistin by broth microdilution method; format: functional
Enterobacter cloacae [17] = test: Antibacterial activity against Enterobacter cloacae BAA-1154 after 18 to 22 hrs in absence of colistin by broth microdilution method; format: functional
Klebsiella pneumoniae [18] = test: Antibacterial activity against Klebsiella pneumoniae BAA-1706 after 18 to 22 hrs in absence of colistin by broth microdilution method; format: functional
Pseudomonas aeruginosa [19] = test: Antibacterial activity against Pseudomonas aeruginosa ATCC 15442 after 18 to 22 hrs in absence of colistin by broth microdilution method; format: functional
Acinetobacter baumannii [20] = test: Antibacterial activity against Acinetobacter baumanii ATCC 19606 after 18 to 22 hrs in presence of 1/4 times MIC colistin by broth microdilution method; format: functional; conditions: ATCC 19606 = CIP 70.34 = JCM 6841; outline: as §1
Enterobacter cloacae [21] = test: Antibacterial activity against Enterobacter cloacae BAA-1154 after 18 to 22 hrs in presence of 1/4 times MIC colistin by broth microdilution method; format: functional; outline: as §1
Klebsiella pneumoniae [22] = test: Antibacterial activity against Klebsiella pneumoniae BAA-1706 after 18 to 22 hrs in presence of 1/4 times MIC colistin by broth microdilution method; format: functional; outline: as §1
Pseudomonas aeruginosa [23] = test: Antibacterial activity against Pseudomonas aeruginosa ATCC 15442 after 18 to 22 hrs in presence of 1/4 times MIC colistin by broth microdilution method; format: functional; outline: as §1
Staphylococcus aureus = test: Antibacterial against Methicillin-Resistant Staphylococcus aureus after 18 to 20 hrs by broth microdilution method; format: functional
Enterococcus faecalis [24] = test: Antibacterial activity against Enterococcus faecalis clinical isolates after 18 to 22 hrs by broth microdilution method; format: functional
Outline: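 CLSI broth microdilution against panels of enterococcal isolates. E. faecalis grown in TSB, E. faecium in BHI, 37 °C for 18–22 h. MIC is the lowest concentration without visible growth. MIC50 is the value inhibiting 50% of isolates in each group.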

Enterococcus faecium [25] = test: Bactericidal activity against vancomycin-resistant Enterococcus faecium ATCC 700221 at 4 times MIC after 2 hrs by time-kill assay; format: functional; outline: as §4
Enterococcus faecium [26] = test: Bactericidal activity against vancomycin-resistant Enterococcus faecium ATCC 700221 at 4 times MIC after 24 hrs by time-kill assay; format: functional; outline: as §4
HRT-18 cell line [27] = test: Cytotoxicity against human HRT18 cells assessed as reduction in cell viability up to 40 ug/ml after 2 hrs by MTS assay; format: cell-based; conditions: hrt-18, 2 h
Outline: (§7)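 HRT-18 cells maintained in RPMI-1640 with 10% fetal horse serum at 37 °C, 5% CO2. Exposed to 5, 10, 20 or 40 μg/mL for 2 or 24 h, then MTS added and absorbance read at 490 nm. Viability expressed relative to untreated cells, n ≥ 3, one-way ANOVA with Dunnett's test.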

HRT-18 cell line [28] = test: Cytotoxicity against human HRT18 cells assessed as reduction in cell viability at 20 ug/ml after 24 hrs by MTS assay; format: cell-based; conditions: hrt-18, 24 h; outline: as §7
HRT-18 cell line [29] = test: Cytotoxicity against human HRT18 cells assessed as reduction in cell viability at 40 ug/ml after 24 hrs by MTS assay; format: cell-based; conditions: hrt-18, 24 h; outline: as §7
Enterococcus faecalis [30] = test: Antibacterial activity against Enterococcus faecalis ATCC 31975 at 4 to 8 times MIC after 48 hrs by broth microdillution method; format: functional
Outline: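 Single-step resistance selection. Cultures of 5 × 10^8 to 5 × 10^10 CFU/mL spread on TSA containing compound at 2×, 4× or 8× MIC and incubated aerobically at 37 °C for 48 h. Colony MICs rechecked by broth microdilution. Frequency calculated as resistant colonies per inoculum.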

Enterococcus faecalis [31] = test: Antibacterial activity against vancomycin-resistant Enterococcus faecalis ATCC 51299 assessed as ratio of MIC after and before 6 serial passages measured after 18 hrs by broth microdillution method; format: functional; outline: as §6
Enterococcus faecium [32] = test: Antibacterial activity against vancomycin-resistant Enterococcus faecium ATCC HM-968 assessed as ratio of MIC after and before 11 serial passages measured after 18 hrs by broth microdillution method; format: functional; outline: as §6
Enterococcus faecalis [33] = test: Antibacterial activity against vancomycin-resistant Enterococcus faecalis ATCC 51299 assessed as ratio of MIC after and before 11 serial passages measured after 18 hrs by broth microdillution method; format: functional; outline: as §6
Enterococcus faecalis [34] = test: Synergistic antimicrobial activity against Enterococcus faecalis ATCC 49532 after 20 hrs in presence of ciprofloxacin by checkerboard assay; format: functional
Outline: (§8)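 Checkerboard in TSB with a starting inoculum of 1×10^5 CFU/mL. Compound and antibiotic diluted from 2× or 4× MIC along perpendicular axes. Incubated 20 h at 37 °C. ΣFIC calculated: ≤0.5 synergy, >0.5 to <2 additive, 2–4 indifference, >4 antagonism.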

Enterococcus faecalis [35] = test: Synergistic antimicrobial activity against Enterococcus faecalis ATCC 49533 after 20 hrs in presence of ciprofloxacin by checkerboard assay; format: functional; outline: as §8
Enterococcus faecium [36] = test: Ratio of MBC50 to MIC50 for vancomycin-resistant Enterococcus faecium ATCC 700221; format: functional

CC(=O)NC[C@H]1CN(c2ccc(N3CCOCC3)c(F)c2)C(=O)O1 [LINEZOLID]
MIC (Escherichia coli [1]): > 128 µg/mL | MIC (Escherichia coli [2]): 8 µg/mL (≈ 23.7 µM) | MIC (Enterococcus faecium [3]): 0.5 µg/mL (≈ 1.48 µM) | MIC50 (Enterococcus faecium [4]): 2 µg/mL (≈ 5.93 µM) | MBC50 (Enterococcus faecium [5]): 128 µg/mL (≈ 379 µM) | MBC50 (Enterococcus faecium [6]): 16 µg/mL (≈ 47.4 µM) | MBC50 (Enterococcus faecalis [7]): 64 µg/mL (≈ 190 µM) | MBC50 (Enterococcus faecalis [8]): 64 µg/mL (≈ 190 µM) | Activity (Enterococcus faecalis [9]): Active | Activity (Enterococcus faecium [10]): Active | Ratio (Enterococcus faecium [11]): 1 | Activity (Caenorhabditis elegans): Non-Toxic | Ratio (Enterococcus faecium [12]): >4 | Ratio (Enterococcus faecalis [13]): >4 | Activity (Enterococcus faecalis [14]): Active

C/C(=N\NC(=N)N)c1sc(-c2ccc(-c3ccccc3)cc2)nc1C
MIC (Acinetobacter baumannii [15]): 8 µg/mL (≈ 22.9 µM) | MIC (Escherichia coli [16]): > 128 µg/mL | MIC (Enterobacter cloacae [17]): > 128 µg/mL | MIC (Klebsiella pneumoniae [18]): > 128 µg/mL | MIC (Pseudomonas aeruginosa [19]): > 128 µg/mL | MIC (Escherichia coli [2]): 4 µg/mL (≈ 11.4 µM) | MIC (Enterococcus faecium [3]): 0.5 µg/mL (≈ 1.43 µM) | MIC (Acinetobacter baumannii [20]): 1 µg/mL | MIC (Enterobacter cloacae [21]): 1 µg/mL | MIC (Klebsiella pneumoniae [22]): 2 µg/mL | MIC (Pseudomonas aeruginosa [23]): 1 µg/mL | MIC (Staphylococcus aureus): 1.3 to 5.6 µg/mL (≈ 3.72 to 16 µM) | MIC50 (Enterococcus faecium [4]): 8 µg/mL (≈ 22.9 µM) | MIC50 (Enterococcus faecalis [24]): 8 µg/mL (≈ 22.9 µM) | MBC50 (Enterococcus faecium [5]): 16 µg/mL (≈ 45.8 µM) | MBC50 (Enterococcus faecium [6]): 16 µg/mL (≈ 45.8 µM) | MBC50 (Enterococcus faecalis [7]): 16 µg/mL (≈ 45.8 µM) | Activity (Enterococcus faecium [25]): Active | Activity (Enterococcus faecium [26]): inactive | Activity (Enterococcus faecium [10]): Active | Activity (HRT-18 cell line [27]): Non-Toxic | Activity (HRT-18 cell line [28]): Non-Toxic | Activity (HRT-18 cell line [29]): Toxic | Activity (Enterococcus faecalis [30]): Active | Ratio (Enterococcus faecalis [31]): 1 | Ratio (Enterococcus faecium [32]): 1 | Ratio (Enterococcus faecalis [33]): 2 | fractional inhibitory concentration index (FICI) (Enterococcus faecalis [34]): 0.63 - 1 | fractional inhibitory concentration index (FICI) (Enterococcus faecalis [35]): 0.63 - 1 | Ratio (Enterococcus faecium [36]): >4
